Experiments:
Mus musculus = experiment: Hypothermia in mice after peroral administration; type: functional
[1] = Lethal dose in mice after perorla administration; type: toxicity, organism-based; conditions: mouse, in vivo, po
Rattus norvegicus [2] = experiment: Compound was assessed for its ability to block a conditioned avoidance response; Dose administered intraperitoneally is 50 mg/kg; no significant effect (0-25%block); type: functional; conditions: route intraperitoneal
Rattus norvegicus [3] = experiment: Compound was assessed for its ability to block a conditioned avoidance response; Dose administered perorally is 10 mg/kg; 31-50%block; type: functional; conditions: route oral
In short: (§1)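 Lilly Wistar rats (120–130 g) trained in a shuttle box to cross on a 5-s buzzer, with mild shock if no response within 1 s of buzzer end. Only rats with a high conditioned response were used. Groups of five were dosed orally 1 h 50 min before the session, then habituated 10 min and tested 20 min. Shocks were scored as % of stimuli and graded 0–5.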

Rattus norvegicus [4] = experiment: Compound was assessed for its ability to produce catalepsy in rats; Dose administered perorally is 16 mg/kg; Group score is 4-7; type: functional; conditions: route oral
In short: (§2)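 Groups of eight Lilly Wistar rats (180–190 g) were dosed orally, then checked at 0.5, 1, 1.5, 2, 3, 4 and 5 h. Front paws were placed on a 1.5-cm rod 7 cm above the table, and hold time was recorded up to 20 min. Each rat was scored 0–5 and its maximum scores were summed per group (maximum 40), then graded 0–4.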

Rattus norvegicus [5] = experiment: Compound was assessed for its ability to block a conditioned avoidance response; Dose administered perorally is 10 mg/kg; no significant effect (0-25%block); type: functional; conditions: route oral; in short: as §1
Rattus norvegicus [6] = experiment: Ability to block a conditioned avoidance response; Dose administered perorally is 50 mg/kg.; type: functional; conditions: route oral; in short: as §1
Rattus norvegicus [7] = experiment: Compound was assessed for its ability to produce catalepsy in rats; Dose administered perorally is 50 mg/kg; Group score is 0-3; type: functional; conditions: route oral; in short: as §2
Rattus norvegicus [8] = experiment: Compound was assessed for its ability to produce catalepsy in rats; Dose administered perorally is 25 mg/kg; Group score is 8-15; type: functional; conditions: route oral; in short: as §2
Rattus norvegicus [9] = experiment: Compound was assessed for its ability to block a conditioned avoidance response; Dose administered perorally is 40 mg/kg; 26-30%block; type: functional; conditions: route oral; in short: as §1
Rattus norvegicus [10] = experiment: Compound was assessed for its ability to block a conditioned avoidance response; Dose administered perorally is 20 mg/kg; 76-99%block; type: functional; conditions: route oral; in short: as §1
Rattus norvegicus [11] = experiment: Compound was assessed for its ability to produce catalepsy in rats; Dose administered perorally is 10 mg/kg; Group score is 4-7; type: functional; conditions: route oral; in short: as §2
Rattus norvegicus [12] = experiment: Compound was assessed for its ability to block a conditioned avoidance response; Dose administered perorally is 10 mg/kg; 26-30%block; type: functional; conditions: route oral; in short: as §1
Rattus norvegicus [13] = experiment: Compound was assessed for its ability to produce catalepsy in rats; Dose administered perorally is 50 mg/kg; Group score is 8-15; type: functional; conditions: route oral; in short: as §2
Rattus norvegicus [14] = experiment: Compound was assessed for its ability to block a conditioned avoidance response; Dose administered perorally is 50 mg/kg; 76-99%block; type: functional; conditions: route oral; in short: as §1
Rattus norvegicus [15] = experiment: Compound was assessed for its ability to block a conditioned avoidance response; Dose administered perorally is 20 mg/kg; no significant effect (0-25%block); type: functional; conditions: route oral; in short: as §1
Rattus norvegicus [16] = experiment: Compound was assessed for its ability to produce catalepsy in rats; Dose administered perorally is 50 mg/kg; Group score is 4-7; type: functional; conditions: route oral; in short: as §2
Rattus norvegicus [17] = experiment: Compound was assessed for its ability to block a conditioned avoidance response; Dose administered perorally is 50 mg/kg; 26-30%block; type: functional; conditions: route oral; in short: as §1
Rattus norvegicus [18] = experiment: Compound was assessed for its ability to block a conditioned avoidance response; Dose administered perorally is 10 mg/kg; 51-75%block; type: functional; conditions: route oral; in short: as §1
Rattus norvegicus [19] = experiment: Compound was assessed for its ability to produce catalepsy in rats; Dose administered perorally is 10 mg/kg; Group score is 8-15; type: functional; conditions: route oral; in short: as §2

| Compound | EDmin (Mus musculus) [mg/kg] | LD50 [1] [mg/kg] | Activity (Rattus norvegicus [6]) | other results |
| --- | --- | --- | --- | --- |
| CCc1cc2c(s1)Nc1ccc(F)cc1N=C2N1CCN(c2ccccc2)CC1 | >400 | > 400 | – | Activity (Rattus norvegicus [2]): 0 |
| CCc1cc2c(s1)Nc1ccccc1N=C2N1CCN(C)CC1 | 25 | 150 | – | Activity (Rattus norvegicus [3]): 2; Activity (Rattus norvegicus [4]): 1 |
| CN1CCN(C2=Nc3ccccc3Nc3sc(C(C)(C)C)cc32)CC1 | 12.5 | 400 | – | Activity (Rattus norvegicus [5]): 0 |
| CCOC(=O)N1CCN(C2=Nc3cc(F)ccc3Nc3sc(C)cc32)CC1 | >400 | > 400 | 0 | – |
| CCc1cc2c(s1)Nc1ccc(F)cc1N=C2N1CCN(Cc2ccc(Cl)cc2)CC1 | >400 | > 400 | 0 | Activity (Rattus norvegicus [7]): 0 |
| CN1CCN(C2=Nc3cc(F)ccc3Nc3sc(-c4ccccc4)cc32)CC1 | 50 | > 400 | 0 | Activity (Rattus norvegicus [7]): 0 |
| CCc1cc2c(s1)Nc1ccc(F)cc1N=C2N1CCN(Cc2ccccc2)CC1 | 200 | > 400 | – | Activity (Rattus norvegicus [8]): 2; Activity (Rattus norvegicus [9]): 1 |
| CCc1cc2c(s1)Nc1ccc(F)cc1N=C2NCCCN1CCOCC1 | 400 | 800 | – | Activity (Rattus norvegicus [2]): 0 |
| CCc1cc2c(s1)Nc1ccc(Cl)cc1N=C2N1CCNCC1 | 50 | > 400 | 0 | Activity (Rattus norvegicus [7]): 0 |
| CCc1cc2c(s1)Nc1ccc(F)cc1N=C2N1CCN(CCO)CC1 | 50 | 400 | – | Activity (Rattus norvegicus [10]): 4; Activity (Rattus norvegicus [11]): 1 |
| CN1CCN(C2=Nc3cc(F)ccc3Nc3sc(C(C)(C)C)cc32)CC1 | 12.5 | > 400 | – | Activity (Rattus norvegicus [12]): 1; Activity (Rattus norvegicus [11]): 1 |
| CCc1cc2c(s1)Nc1ccc(F)cc1N=C2N1CCN(c2cccc(C(F)(F)F)c2)CC1 | >400 | 400 | – | Activity (Rattus norvegicus [2]): 0 |
| CCc1cc2c(s1)Nc1ccccc1N=C2N1CCN(CC)CC1 | 50 | 200 | – | Activity (Rattus norvegicus [3]): 2; Activity (Rattus norvegicus [11]): 1 |
| CCc1cc2c(s1)Nc1ccc(S(C)(=O)=O)cc1N=C2N1CCN(C)CC1 | >400 | > 400 | 0 | – |
| CCc1cc2c(s1)Nc1ccc(F)cc1N=C2N1CCOCC1 | >400 | > 400 | 0 | – |
| CCc1cc2c(s1)Nc1ccccc1N=C2N1CCN(Cc2ccccc2)CC1 | 200 | > 400 | – | Activity (Rattus norvegicus [13]): 2; Activity (Rattus norvegicus [14]): 4 |
| CC(=O)c1cc2c(s1)Nc1ccccc1C(N1CCN(C)CC1)=N2 | 200 | > 400 | – | Activity (Rattus norvegicus [9]): 1 |
| CCc1cc2c(s1)Nc1ccc(F)cc1N=C2NCCO | 200 | > 800 | 0 | Activity (Rattus norvegicus [7]): 0 |
| CC(=O)c1cc2c(s1)Nc1ccc(F)cc1N=C2N1CCN(C)CC1 | 12.5 | 200 | – | Activity (Rattus norvegicus [13]): 2; Activity (Rattus norvegicus [15]): 0 |
| CCc1cc2c(s1)Nc1ccc(SC)cc1N=C2N1CCN(C)CC1 | 100 | > 200 | 0 | – |
| CCc1cc2c(s1)Nc1cc(F)cc(F)c1N=C2N1CCN(C)CC1 | 25 | 600 | – | Activity (Rattus norvegicus [16]): 1; Activity (Rattus norvegicus [17]): 1 |
| CN(C)CCCN1c2ccccc2Sc2ccc(Cl)cc21 [CHLORPROMAZINE] | 6.25 | 400 | – | Activity (Rattus norvegicus [18]): 3; Activity (Rattus norvegicus [11]): 1 |
| Cc1cc2c(s1)Nc1ccc(F)cc1N=C2N1CC[N+](C)([O-])CC1 | 6.25 | 200 | – | Activity (Rattus norvegicus [18]): 3; Activity (Rattus norvegicus [19]): 2 |
| CCOC(=O)N1CCN(C2=Nc3ccccc3Nc3sc(CC)cc32)CC1 | 50 | > 400 | 0 | – |
